The array DNA melting data of Ke et al. (doi:10.1101/2024.01.08.574731)

Experiments:
[1] = folding enthalpy; higher = less favourable; fluorescence melt of hairpins on a sequencing array, two-state fit; details: sodium 0.088 M
Procedure, shortened: (§1)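 With Cy3 and quencher oligos annealed, library hairpins on a sequenced MiSeq flow cell were imaged for Cy3 fluorescence in 50 mM Na-HEPES pH 8.0, 25 mM NaCl, in 2.5 °C steps up to 60 °C. Melting temperature and folding enthalpy were derived from bootstrapped two-state fits of signals normalised to pre-quench Cy3 and to control constructs. Four replicates were combined by inverse variance, with fitted temperatures raised by 9.35 °C to match UV melts.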

[2] = melting temperature; fluorescence melt of hairpins on a sequencing array, two-state fit, raised by 9.35 °C to match UV melts; details: sodium 0.088 M
Procedure, shortened: as §1

| Sequence | folding enthalpy [1] | Tm [2] |
| --- | --- | --- |
| GGCGTCGAAAGACAGCC ((((((....))).))) | -34.3 kcal/mol | 63.7 °C |
| GACCCCCGAAAGGGAGTC (((.(((....))).))) | -28.8 kcal/mol | 54 °C |
| GTAAGGGGAAACCCTTAC (((((((....))))))) | -42.4 kcal/mol | 54.8 °C |
| GCGAGTTTTCGC ((((....)))) | -16.5 kcal/mol | 53.3 °C |
| GATCACACGTGTGATC ((((((....)))))) | -43.5 kcal/mol | 57.7 °C |
| GCACCAGGAAACCAGTGC ((((..(....)..)))) | -30.5 kcal/mol | 39 °C |
| GTAAAACGAAAGTTGTAC (((.(((....))).))) | -20.4 kcal/mol | 35.3 °C |
| GCCATACGAAAGTAGGC (((.(((....)))))) | -28.4 kcal/mol | 52.6 °C |
| GCTTGAGGAAACTCAGGC ((.((((....)))).)) | -32.9 kcal/mol | 47.6 °C |
| GCGAGTGCTCGC ((((....)))) | -26.2 kcal/mol | 52 °C |
| GACCACGAAAGTGTGTC ((((((....))).))) | -27.3 kcal/mol | 52.9 °C |
| GATCGTTGGAACGATC ((((((....)))))) | -42.4 kcal/mol | 54.4 °C |
| GCAAAGCGAAAGCGGTGC (((..((....))..))) | -19.8 kcal/mol | 61.7 °C |
| GGGAACGAAAGTTATCCC ((((((....)))..))) | -23.3 kcal/mol | 36.6 °C |
| GTGAGCGAAAGCTTTCAC ((((((....)))..))) | -10.7 kcal/mol | 32.3 °C |
| GATCATAATGATGATC ((((((....)))))) | -29.9 kcal/mol | 45.6 °C |
| GAAAGACGAAAGTCCTTC (((.(((....))).))) | -15.6 kcal/mol | 32.8 °C |
| GCTCAGGGAAACCCAAGC (((..((....))..))) | -12.9 kcal/mol | 33.3 °C |
| GAGCAAGAAATTGCTC ((((((....)))))) | -29.8 kcal/mol | 54.8 °C |
| GATCCAATTGTGGATC ((((((....)))))) | -32.7 kcal/mol | 49.6 °C |
| GTACGGGGAAACCTGTAC ((((.((....)).)))) | -35.9 kcal/mol | 49.7 °C |
| GCTAATCGAAAGATGAGC (((.(((....))).))) | -31.4 kcal/mol | 47.8 °C |
| GTGATCGGAAACGATTAC ((.((((....)))).)) | -24.4 kcal/mol | 48.2 °C |
| GATCGAACTCTCGATC ((((((....)))))) | -35.6 kcal/mol | 49.7 °C |

| Sequence | folding enthalpy [1] | Tm [2] |
| --- | --- | --- |
| CGCTCACGGAAACGTGCG (((..(((....)))))) | -15.6 kcal/mol | 39.6 °C |
| GGATTTCCGAAAGGATCC (((..(((....)))))) | -17.6 kcal/mol | 34.2 °C |
| GTTCTCGAAAGAGTAAAC ((((((....)))..))) | -12.5 kcal/mol | 27.9 °C |
| GCTCGGACGAAAGTCAGC (((..(((....)))))) | -12.3 kcal/mol | 39.1 °C |
| GAAAATGAAAATTTTC ((((((....)))))) | -23.1 kcal/mol | 38.6 °C |
| GCTGCGCGAAAGCAGAGC (((..((....))..))) | -16.1 kcal/mol | 47.7 °C |
| GCTTTCGAAAGAATGAGC ((((((....)))..))) | -14.8 kcal/mol | 31.9 °C |
| GGGTCCGAAAGGATGCCC ((((((....)))..))) | -24.3 kcal/mol | 45.5 °C |
| GCCTTAGGAAACTAAGAC (.(((((....))))).) | -13.8 kcal/mol | 30.1 °C |
| GCAGTCCCGAAAGGGTGC (((..(((....)))))) | -15.3 kcal/mol | 43.5 °C |
| GGCGTCGAAAGACGCGCC ((((((....)))..))) | -6.87 kcal/mol | 62.7 °C |
| GTTTGAGGAAACTCGAAC (((.(((....))).))) | -31.7 kcal/mol | 45.6 °C |
| GCGGGCTCGAAAGAGCGC (((..(((....)))))) | -10.2 kcal/mol | 55 °C |
| GGGATTCGAAAGAACCC (((.(((....)))))) | -25.5 kcal/mol | 47.1 °C |
| GCCCCGCGAAAGCCGAGC ((.(.((....)).).)) | -11.3 kcal/mol | 32.1 °C |
| GGTCTCGAAAGAGTAACC ((((((....)))..))) | -21.9 kcal/mol | 35.1 °C |
| GCTGAAGGAAACTCCAGC ((((.((....)).)))) | -27.8 kcal/mol | 40.7 °C |
| GCCTCCGAAAGGAGTGGC ((((((....)))..))) | -17.1 kcal/mol | 50.3 °C |
| GATCCCACGGGGGATC ((((((....)))))) | -35.8 kcal/mol | 61.3 °C |
| GTTCCCACGAAAGTGAAC (((..(((....)))))) | -10 kcal/mol | 25.7 °C |
| GCACAGCGAAAGCTTGC (((.(((....)))))) | -20.1 kcal/mol | 51.5 °C |
| GGATGAGGAAACTCGTTC (.(.(((....))).).) | -15.8 kcal/mol | 28.3 °C |
| GCTGGAGAAATCCAGC ((((((....)))))) | -35.9 kcal/mol | 62.9 °C |
| GCAGTGCGAAAGCCCCGC ((.(.((....)).).)) | -10.3 kcal/mol | 41.1 °C |

| Sequence | folding enthalpy [1] | Tm [2] |
| --- | --- | --- |
| GCAGCTCGAAAGAGTGC (((.(((....)))))) | -30 kcal/mol | 51.4 °C |
| GCCTCGCGAAAGCATGGC (((..((....))..))) | -18.4 kcal/mol | 53.3 °C |
| GTACTGCGAAAGCATAC (((.(((....)))))) | -12 kcal/mol | 36.6 °C |
| GATCATACAATGATC ((((((...)))))) | -39.5 kcal/mol | 48.4 °C |
| GATCCCCTCGGGGATC ((((((....)))))) | -32.5 kcal/mol | 67.6 °C |
| GCGGTGCGAAAGCCACGC (((..((....))..))) | -19.8 kcal/mol | 61.5 °C |
| GCGTTTCGAAAGAACGC (((.(((....)))))) | -33.8 kcal/mol | 57.6 °C |
| GCGTATGGAAACATATGC ((.((((....)))).)) | -46.8 kcal/mol | 47.8 °C |
| GCTACGGGAAACCGCAGC (((.(((....))).))) | -41.7 kcal/mol | 49.7 °C |
| GTCCCCCGAAAGGGGAC (((.(((....)))))) | -19.9 kcal/mol | 67.2 °C |
| GCGGTGCCGAAAGGCCGC (((..(((....)))))) | -19.4 kcal/mol | 62.3 °C |
| GACCAGGGAAACCCAGTC (((..((....))..))) | -18.4 kcal/mol | 29.1 °C |
| GCACAGCGAAAGCCGCGC ((.(.((....)).).)) | -20.3 kcal/mol | 46.5 °C |
| GATCTGCATCAGATC ((((((...)))))) | -30.6 kcal/mol | 47.8 °C |
| GTTTGACCGAAAGGTAAC (((..(((....)))))) | -11.6 kcal/mol | 32.4 °C |
| GTCGGAGGAAACTCCAAC ((.((((....)))).)) | -22.7 kcal/mol | 35.5 °C |
| GCGACGGTTCGC ((((....)))) | -20.1 kcal/mol | 49.1 °C |
| GAATGCGAAAGCATTTC ((((((....))).))) | -12.5 kcal/mol | 50.2 °C |
| GGCAAGCCGAAAGGCGCC (((..(((....)))))) | -14.4 kcal/mol | 59.8 °C |
| GATGTACGAAAGTAGATC (((.(((....))).))) | -30.5 kcal/mol | 44 °C |
| GCGGGGCGCCGC ((((....)))) | -14.7 kcal/mol | 66.1 °C |
| GGTCGAGGAAACTCGGTC (..((((....))))..) | -16.2 kcal/mol | 38.4 °C |
| GCACAGAAATGTGC (((((....))))) | -33.9 kcal/mol | 57.2 °C |
| GATCGCCTTTGCGATC ((((((....)))))) | -38.6 kcal/mol | 67.8 °C |

| Sequence | folding enthalpy [1] | Tm [2] |
| --- | --- | --- |
| GGCGTGGGAAACCGTGCC (((..((....))..))) | -32.1 kcal/mol | 49.1 °C |
| GTTGACGAAAGTCCAAAC ((((((....)))..))) | -9.18 kcal/mol | 24.3 °C |
| GGTTCCCGAAAGGGCACC (((.(((....))).))) | -26.2 kcal/mol | 51.6 °C |
| GTATGTGGAAACACGTAC (((.(((....))).))) | -29.3 kcal/mol | 47.1 °C |
| GATCATCCGAATGATC ((((((....)))))) | -30.3 kcal/mol | 47.2 °C |
| AGCTTGAAAAAGCT (((((....))))) | -17.4 kcal/mol | 47.9 °C |
| GCCACCGGAAACGATGGC ((((.((....)).)))) | -44 kcal/mol | 52.6 °C |
| GGTGCTGCGAAAGCAACC (((..(((....)))))) | -14.4 kcal/mol | 43.8 °C |
| GATCACATCTGTGATC ((((((....)))))) | -38.7 kcal/mol | 57.9 °C |
| GATTGCGAAAGCACGATC ((((((....)))..))) | -7.93 kcal/mol | 28.7 °C |
| GCAGTCGAAAGACGTTGC ((((((....)))..))) | -17 kcal/mol | 45.9 °C |
| GTCAAGGGAAACCTTGAC (((((((....))))))) | -47.2 kcal/mol | 58 °C |
| GCGTATCACGC ((((...)))) | -34.2 kcal/mol | 56.9 °C |
| GATAGACGAAAGTCATC (((.(((....)))))) | -15.4 kcal/mol | 38.4 °C |
| GATCAGATGGCTGATC ((((((....)))))) | -30.4 kcal/mol | 49.3 °C |
| CGGCCGCGGAAACGCCCG (((..(((....)))))) | -20.9 kcal/mol | 42.2 °C |
| GGCTGGTCGAAAGACGCC (((..(((....)))))) | -27 kcal/mol | 52.1 °C |
| GGCGACGAAAGTCCGGCC ((((((....)))..))) | -21.7 kcal/mol | 51.5 °C |
| GCGAAAGGAAACTCTCGC ((((.((....)).)))) | -28.1 kcal/mol | 38.3 °C |
| GGCAACGAAAGTTGTGCC ((((((....)))..))) | -13.5 kcal/mol | 51.2 °C |
| GCGAGAAATCGC ((((....)))) | -21.5 kcal/mol | 52.5 °C |
